The list is not random: actives were taken first. Their share in the collection is about 2.9%.
E-selectin induc: induces E-selectin expression in human endothelial cells | P16581 | HUVEC E-selectin immunofluorescence imaging; normalized: neutral wells 0, TNF-alpha wells 100 | activation, % at 7.58 µM | 0.37% of 260,000 active;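 active = mean E-selectin-positive cell signal at least 10% of the positive control, reached in at least 60% of replicates, without over 20% cell loss; inconclusive = no rule given, readout overlaps actives, possibly toxicity-flagged; inactive = the rest, including those meeting only one limit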
Target sequence (P16581 whole entry, looked up): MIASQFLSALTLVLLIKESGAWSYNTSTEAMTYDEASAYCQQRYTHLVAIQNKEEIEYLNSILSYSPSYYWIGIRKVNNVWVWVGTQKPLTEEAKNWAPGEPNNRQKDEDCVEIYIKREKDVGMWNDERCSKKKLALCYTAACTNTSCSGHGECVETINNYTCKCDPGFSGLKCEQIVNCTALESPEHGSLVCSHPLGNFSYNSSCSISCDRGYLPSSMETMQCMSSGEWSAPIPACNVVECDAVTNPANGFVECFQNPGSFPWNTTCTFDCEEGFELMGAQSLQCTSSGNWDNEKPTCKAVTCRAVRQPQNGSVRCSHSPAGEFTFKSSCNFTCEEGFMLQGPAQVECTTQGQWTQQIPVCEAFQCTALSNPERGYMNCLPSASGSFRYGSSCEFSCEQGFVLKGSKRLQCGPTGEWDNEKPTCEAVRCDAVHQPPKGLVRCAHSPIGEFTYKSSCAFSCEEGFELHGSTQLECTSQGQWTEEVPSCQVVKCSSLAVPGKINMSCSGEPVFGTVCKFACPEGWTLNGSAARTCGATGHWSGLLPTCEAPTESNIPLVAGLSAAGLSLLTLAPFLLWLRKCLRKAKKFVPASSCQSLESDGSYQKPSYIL
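System: HUVEC / Compound: single concentration / Signal: immunofluorescence imaging / Read-out: percent E-selectin-positive cells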
DENV2 CPE: protects cells from dengue virus 2 cytopathic effect. 1.7% of 350,000 active. DENV2-infected cells, cytopathic effect rescue, plate reader. CPE inhibition, % at 9.99 µM; in the data active = CPE inhibition above about 20%, passing the limit was not always enough; inconclusive = no clear call, values can overlap the other calls; tested in BHK-21 cells;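 note: 0% = median of neutral control wells and 100% = median of positive control wells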
SIRT5 inh: blocks human SIRT5 desuccinylation of peptide; 1.1% of 330,000 active; Q9NXA8; inhibition, % at 15 µM; Purified SirT5, succinyl-peptide AMC, trypsin-coupled fluorescence; in the data active = inhibition above about 15%; inconclusive = no clear call, values can overlap the other calls
Starred values were filed as active, the others as inactive; ? = inconclusive; nt = not tested or not shown.

SMILES	E-selectin induc	DENV2 CPE	SIRT5 inh
C[C@@H]1CCCCO[C@H](CN(C)S(=O)(=O)c2cn(C)cn2)[C@H](C)CN([C@H](C)CO)C(=O)c2cc(NS(=O)(=O)c3ccc(Cl)cc3)ccc2O1	nt	-2.3	2.7
COc1ccc(N(CC(=O)Nc2ccccc2C(=O)NCc2ccco2)S(C)(=O)=O)cc1	nt	-1.4	0.9
C[C@@H]1CN([C@@H](C)CO)S(=O)(=O)c2ccc(-c3ccccc3)cc2O[C@@H]1CN(C)CC1CC1	0.3	18.6	2.4
Cc1noc(C)c1NC(=O)Nc1ccc2c(c1)CC(=O)N([C@H](C)CO)C[C@H](C)[C@@H](CN(C)CC1CCCCC1)O2	-0.2	-3.9	7.6
O=C(NC1CCCC1)C(c1ccccc1)N(C(=O)c1csnn1)C1CCCC1 (configuration not stated)	nt	-4.6	-2.1
C[C@@H]1CN([C@@H](C)CO)S(=O)(=O)c2ccc(-c3cccnc3)cc2O[C@@H]1CN(C)C(=O)NC1CCCCC1	0.0	-6.4	-2.3
COC(=O)[C@H](Cc1c[nH]c2ccccc12)NCc1cccc(B(O)O)c1	6.5	-11.2	26.2*
COc1ccc(Cc2c(-c3ccco3)nc3ccc(Br)cn23)c(C)c1	2.2	?	2.9
N=C1/C(=C\c2ccc(Br)o2)C(=O)N=C2SC(CC(=O)N3CCCCC3)=NN12	nt	-0.8	20.6*
CC(C)c1cn(CC[C@H]2CC[C@H](NC(=O)C3CC3)[C@H](CO)O2)nn1	-0.1	61.9*	-0.8
CCCNC(=O)Nc1ccc2c(c1)C(=O)N(C)C[C@H](OC)[C@H](C)CN(C)[C@H](C)CO2	-0.2	38.3*	0.0
O=C(C[C@H]1CC[C@H]2[C@@H](COC[C@H](O)CN2Cc2ccccc2)O1)N[C@@H]1CCN(Cc2ccccc2)C1	0.3	1.6	-2.1
C[C@H]1CN([C@@H](C)CO)C(=O)c2cc(NC(=O)Cc3ccccc3)ccc2O[C@H]1CN(C)C(=O)NC1CCCCC1	-6.8	-7.3	4.3
COC(=O)c1cc(S(=O)(=O)NCC2CCN(Cc3ccc(F)cc3)CC2)c[nH]1	nt	-1.5	-3.7
CN(C)C(=O)C[C@@H]1CC[C@H]2[C@@H](COc3ccc(NC(=O)C4CCCCC4)cc3C(=O)N2C)O1	1.1	9.7	0.5
Cc1cc(Cl)c2oc(C(=O)N(C)CCCCN3CCOCC3)c(C)c2c1	nt	22.2*	-0.1
C[C@H](CO)N1C[C@H](C)[C@H](CN(C)C(=O)CCCN(C)C)OCCCC[C@H](C)Oc2ccc(NC(=O)Cc3ccccc3)cc2C1=O	nt	98.2*	-1.8
Cc1cccc(NS(=O)(=O)c2ccccc2)n1	nt	nt	-4.4
COc1ccc(S(=O)(=O)N2CCC(C(=O)N[C@H](C(=O)NCc3ccccc3)C(C)C)CC2)cc1	0.1	47.1*	nt
O=C(CCN1CCC2CCC(C2)C1)c1ccc(F)cc1 (configuration not stated)	0.0	16.0	nt
CCCOC(=O)c1ccc(O)cc1	nt	26.4*	0.3
NC(=O)COc1ccc2oc(=O)cc(-c3cc4ccccc4o3)c2c1	nt	1.3	-4.8
CN1C(=O)c2cc(NC(=O)c3cccc(F)c3)ccc2OC[C@H]2O[C@H](CC(=O)NC3CCC3)CC[C@H]21	0.1	4.5	nt
Cc1ccc(OCCN2CCNCC2)c([N+](=O)[O-])c1	0.0	-3.3	-3.6
COc1ccc(CNS(=O)(=O)c2cc3c(cc2Cl)NC(=O)CO3)cc1	0.0	0.3	-7.9
SMILES	E-selectin induc	DENV2 CPE	SIRT5 inh
C[C@@H]1CN([C@H](C)CO)C(=O)c2cc(NC(=O)Nc3ccc4c(c3)OCO4)ccc2O[C@@H](C)CCCCO[C@@H]1CN(C)S(=O)(=O)c1ccc(Cl)cc1	1.2	-5.2	4.4
O=S(=O)(NC1CCN(Cc2ccc(OCCO)cc2)CC1)c1cccc2cccnc12	nt	8.4	nt
O=C(CSc1nc2ccccc2c(=O)n1-c1ccccc1F)NC1CC1	nt	21.6*	0.0
Cc1cc(C)n2nc(C(=O)OC(C)C(=O)c3ccccc3)nc2n1 (configuration not stated)	-1.5	-0.9	0.2
CCS(=O)(=O)N1CCC2(CC1)CN(C(=O)c1ccc(F)cc1)[C@@H](CO)c1c2c2ccc(OC)cc2n1C	1.4	24.2*	-3.3
Cc1ccc(S(=O)(=O)Nc2ccc3c(c2)C(=O)N([C@@H](C)CO)C[C@H](C)[C@@H](CN(C)C(=O)NC2CCCCC2)O3)cc1	-0.8	1.4	-2.2
COc1ccc(S(=O)(=O)Nc2ccc3c(c2)C(=O)N([C@@H](C)CO)C[C@@H](C)[C@H](CN(C)S(=O)(=O)c2ccc(Cl)cc2)OCCCC[C@@H](C)O3)cc1	0.1	0.2	15.6*
O=C(Nc1ccc(F)cc1)N1C[C@@H]2[C@H](c3ccccc31)[C@@H](CO)N2C(=O)Cc1ccccc1	-0.2	11.3	3.8
CN1C(=O)c2cc(NC(=O)c3ccccc3)ccc2OC[C@H]2O[C@H](CC(=O)O)CC[C@@H]21	0.0	-0.6	-1.9
CCCN(C)C[C@@H]1OCCCC[C@@H](C)Oc2ccc(NC(=O)Nc3ccc(C(F)(F)F)cc3)cc2C(=O)N([C@H](C)CO)C[C@@H]1C	-0.1	28.4*	0.5
COc1ccc2c3c(n(C)c2c1)[C@@H](CO)N(C(=O)Nc1ccccc1F)CC31CCN(C)CC1	1.0	-0.5	1.3
CCN(CC)C(=O)Cn1cc(S(=O)(=O)CC(=O)Nc2cccc(NC(C)=O)c2)c2ccccc21	0.0	-1.3	1.5
ClCC1CSC(=NC23CC4CC(CC(C4)C2)C3)O1 (configuration not stated)	0.1	3.7	16.8*
Clc1ccc(-c2c(C3=NCCCN3)nnn2-c2ccc(Cl)cc2)cc1	-0.1	-1.5	-4.3
Cc1noc(C)c1C(=O)OCC(=O)Nc1ccc(C(N)=O)cc1	-1.5	0.1	-3.0
CC(C)(CNC(=O)c1sc2cc(Cl)ccc2c1Cl)N1CCOCC1	nt	-3.9	2.8
C[C@@H]1CCCCO[C@H](CN(C)CC2CCCCC2)[C@@H](C)CN([C@H](C)CO)C(=O)c2cc(NS(=O)(=O)c3ccc(Cl)cc3)ccc2O1	-0.1	-3.0	nt
Cc1ccc(/C=C2/Sc3ccc(C(=O)N4CCN(c5ccccn5)CC4)cc3NC2=O)cc1	0.1	-0.7	3.2
COC(=O)/C=C/c1sc2nc(C)cc(C)c2c1N=CN(C)C	nt	7.1	32.5*
CCN(CC)c1ccc(S(=O)(=O)N2CCOCC2)cc1NC(=O)CSc1nnc(N)s1	-0.1	-2.5	-5.7
c1cc(CNCCNCc2ccncc2)ccn1	-0.8	0.8	-1.9
Cc1cc(C)cc(OCC(=O)OCC(=O)NCCC2=CCCCC2)c1	0.6	nt	nt
